Data set [1] concerns the target T1, Histone acetyltransferase RTT109 (Saccharomyces cerevisiae (strain ATCC 204508 / S288c) (Baker's yeast)) (UniProt Q07794).
T1 sequence (whole entry): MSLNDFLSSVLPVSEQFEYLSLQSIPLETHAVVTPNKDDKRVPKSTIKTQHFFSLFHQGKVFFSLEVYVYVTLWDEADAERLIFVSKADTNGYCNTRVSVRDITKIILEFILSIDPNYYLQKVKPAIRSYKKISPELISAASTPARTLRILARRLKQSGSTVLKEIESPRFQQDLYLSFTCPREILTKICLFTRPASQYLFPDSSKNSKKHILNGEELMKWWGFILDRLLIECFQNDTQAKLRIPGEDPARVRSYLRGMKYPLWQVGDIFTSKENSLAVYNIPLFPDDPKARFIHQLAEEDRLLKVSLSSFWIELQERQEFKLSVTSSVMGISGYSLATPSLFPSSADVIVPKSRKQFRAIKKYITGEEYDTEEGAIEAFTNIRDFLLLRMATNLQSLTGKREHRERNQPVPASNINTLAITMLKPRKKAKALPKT
Kind of data set: Inhibition of Vps75-stimulated recombinant Saccharomyces cerevisiae histone acetyltransferase Rtt109 assessed as H3K27 acetylated product at […] after 45 mins by Slot bolt inhibiton assay.

Data set [2] has as its target T1, Histone acetyltransferase RTT109 (Saccharomyces cerevisiae (strain ATCC 204508 / S288c) (Baker's yeast)). Kind of data set: Inhibition of Vps75-stimulated recombinant Saccharomyces cerevisiae histone acetyltransferase Rtt109 assessed as H3K56 acetylated product at […] after 45 mins by Slot bolt inhibiton assay.
The nature of data set [3]: Fluorescence quenching in HTS buffer assessed as fluorescence signal reduction at 10 uM after 10 mins. The format is physicochemical.
Data set [4] can be described thus: Fluorescence quenching in HTS buffer with […] CoA assessed as fluorescence signal reduction at 10 uM after 10 mins. The format is physicochemical.
Data set [5] is described as follows: Fluorescence quenching in HTS buffer with 20 uM 7-diethylamino-3-(4'-maleimidyl-phenyl)-4-methylcoumarin assessed as fluorescence signal reduction at 10 uM after 10 mins. The class given is physicochemical.
Data set [6] can be described thus: Fluorescence quenching assessed as fluorescence signal reduction at 10 uM after 10 mins. The format is physicochemical. An outline of the steps: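 CPM (20 μM final) and CoA (5 μM final) reacted to completion in assay buffer (stable plateau, usually ~5 min); adduct solution added to wells preplated with compound; shaken 5 min, equilibrated 5 min at room temperature; fluorescence intensity read as percent signal reduction versus DMSO controls. Flagged as quencher at >20% signal reduction at 10 μM final compound.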

In ChEMBL document CHEMBL3414544, “PAINS in the assay: chemical mechanisms of assay interference and promiscuous enzymatic inhibition observed during a sulfhydryl-scavenging HTS” (J Med Chem, 2015) one finds Activity data, which are given here for 26 compounds.

Structures are written as SMILES. Calls of active or inactive are those of the source.

As for `c1ccc(C[n+]2sc(Nc3ccccc3)nc2-c2ccccc2)cc1`, the result in data set [1] and in data set [2] was Active.

Turning to `O=S1(=O)C=C(Sc2nn(-c3ccccc3)c(=S)s2)c2ccccc21`, the outcome in data set [1] and in data set [2] was Active. In addition, the Activity result in data set [3], in data set [4], in data set [5] and in data set [6] was “Not Active” each time.

As to `O=C1CC(Sc2nnc(-c3ccccc3)[nH]2)C(=O)N1c1ccc(Oc2ccccc2)cc1` (centres undefined), the outcome in data set [1] and in data set [2] was Active. In addition, the Activity result in data set [3], in data set [4], in data set [5] and in data set [6] was “Not Active” each time.

As to `O=C1C=CC(=O)N1c1ccc(Cl)cc1`, the outcome in data set [1] and in data set [2] was Active. For the same compound, the Activity result in data set [3], in data set [4], in data set [5] and in data set [6] was “Not Active” throughout.

Turning to `[O-][Cl+3]([O-])([O-])[O-].c1ccc(C[n+]2sc(N(c3ccccc3)c3ccccc3)nc2-c2ccccc2)cc1`, the outcome in data set [1] and in data set [2] was Active. The Activity result in data set [3], in data set [4], in data set [5] and in data set [6] was “Not Active” in each case.

With `Cc1ccc(-c2nnc(SC3CC(=O)N(c4ccc(Oc5ccccc5)cc4)C3=O)[nH]2)cc1` (centres undefined), the outcome in data set [1] and in data set [2] was Active. The Activity entry in data set [3], in data set [4], in data set [5] and in data set [6] was “Not Active” throughout.

As for `COc1ccc(N2C(=O)CC(Sc3nnc(-c4ccccc4)o3)C2=O)cc1` (centres undefined), the outcome in data set [1] and in data set [2] was Active. The Activity entry in data set [3], in data set [4], in data set [5] and in data set [6] was “Not Active” throughout.

For the compound `O=S(=O)(Nc1cc(Br)c(O)c2ccccc12)c1ccc2ccccc2c1`, the result in data set [1] was inactive. For the same compound, the Activity result in data set [3], in data set [4], in data set [5] and in data set [6] was “Not Active” in each case. Besides, in data set [2], the outcome was Active.

Turning to `CC(C)c1ccc(S(=O)(=O)Nc2cc(Sc3nc[nH]n3)c(O)c3ccccc23)cc1`, the outcome in data set [1] and in data set [2] was Active. The Activity entry in data set [3], in data set [4], in data set [5] and in data set [6] was “Not Active” in each case.

Regarding `Cc1occc1-c1nnc(SC2=CS(=O)(=O)c3ccccc32)o1`, the outcome in data set [1] and in data set [2] was Active. The Activity entry in data set [3], in data set [4], in data set [5] and in data set [6] was “Not Active” in each case.

On to `O=[N+]([O-])c1ccc(Sc2cccc(Cl)c2)c2nonc12`, for which the result in data set [1] and in data set [2] was Active.

With `O=S(=O)(C[n+]1sc(Nc2ccc(Cl)cc2Cl)nc1-c1ccccc1)c1ccccc1.[Cl-]`, the outcome in data set [1] and in data set [2] was Active. Also, the Activity result in data set [3], in data set [4], in data set [5] and in data set [6] was “Not Active” each time.

Take `O=C1CC(Sc2nnnn2-c2ccccc2)C(=O)N1c1ccc([N+](=O)[O-])cc1` (centres undefined): the outcome in data set [1] and in data set [2] was Active. Besides, the Activity entry in data set [3], in data set [4], in data set [5] and in data set [6] was “Not Active” throughout.

For `Cn1c(Sc2ccc([N+](=O)[O-])c3nonc23)nnc1-c1ccccc1`, the outcome in data set [1] and in data set [2] was Active. The Activity result in data set [3], in data set [4], in data set [5] and in data set [6] was “Not Active” throughout.

Consider `COc1cc(-c2nnc(SC3=CS(=O)(=O)c4ccccc43)o2)cc(OC)c1OC`, for which the result in data set [1] and in data set [2] was Active. Further, the Activity result in data set [3], in data set [4], in data set [5] and in data set [6] was “Not Active” each time.

Consider `CCOc1ccc(Nc2nc(-c3ccc(C)cc3)[n+](Cc3ccc([N+](=O)[O-])cc3)s2)cc1.[Br-]`, for which the outcome in data set [1] and in data set [2] was Active. For the same compound, the Activity entry in data set [3], in data set [4], in data set [5] and in data set [6] was “Not Active” each time.

As for `CCC(=O)OCCNc1cc(Sc2nnc(-c3ccccc3)s2)c2nonc2c1[N+](=O)[O-]`, the result in data set [1] and in data set [2] was Active. In addition, the Activity result in data set [3], in data set [4], in data set [5] and in data set [6] was “Not Active” each time.

As to `O=[N+]([O-])c1cc(Br)c2nsnc2c1Sc1nnnn1C1CCCCC1`, the outcome in data set [1] and in data set [2] was Active. The Activity entry in data set [3], in data set [4], in data set [5] and in data set [6] was “Not Active” throughout.

Regarding `CSc1nsc(SC2=CS(=O)(=O)c3ccccc32)n1`, the result in data set [1] and in data set [2] was Active. Further, the Activity entry in data set [3], in data set [4], in data set [5] and in data set [6] was “Not Active” each time.

For `Cc1ccc(-c2nnc(SC3CC(=O)N(c4ccc5ccccc5c4)C3=O)[nH]2)cc1` (centres undefined), the outcome in data set [1] and in data set [2] was Active. The Activity entry in data set [3], in data set [4], in data set [5] and in data set [6] was “Not Active” throughout.

For the compound `O=S(=O)(Nc1ccc(O)c(Br)c1)c1ccc(Cl)cc1`, the result in data set [1] and in data set [2] was inactive. Moreover, the Activity entry in data set [3], in data set [4], in data set [5] and in data set [6] was “Not Active” throughout.

Consider `O=S(=O)(Nc1cc(Sc2ccccc2)c(O)c2ccccc12)c1ccccc1`, for which the outcome in data set [1] and in data set [2] was Active. Besides, the Activity result in data set [3], in data set [4], in data set [5] and in data set [6] was “Not Active” in each case.

As for `Cc1nnc(SC2CC(=O)N(c3ccc(Br)cc3)C2=O)s1` (centres undefined), the outcome in data set [1] and in data set [2] was Active. Moreover, the Activity result in data set [3], in data set [4], in data set [5] and in data set [6] was “Not Active” in each case.

For `O=C(O)c1ccc(S(=O)(=O)Nc2cc(Br)c(O)c3ccccc23)cc1`, the outcome in data set [1] and in data set [2] was Active. Besides, the Activity entry in data set [3], in data set [4], in data set [5] and in data set [6] was “Not Active” in each case.

As for `Cc1ccc(-c2nc(N(c3ccccc3)c3ccccc3)s[n+]2CS(=O)(=O)c2ccccc2)cc1.[O-][Cl+3]([O-])([O-])[O-]`, the result in data set [1] and in data set [2] was inactive. Further, the Activity entry in data set [3], in data set [4], in data set [5] and in data set [6] was “Not Active” throughout.

For `Cc1ccc(S(=O)(=O)C[n+]2sc(N(c3ccccc3)c3ccccc3)nc2-c2ccccc2)cc1`, the outcome in data set [1] and in data set [2] was inactive.
